Assay results taken from ChEMBL document CHEMBL2062482 (J Med Chem, 2012).

How the values were obtained:
Cynomolgus monkey [1] = assay: AUC (0 to infinity) in cynomolgus monkey at 1 mg/kg, iv; type: ADME, organism-based, Macaca fascicularis, Plasma; parameters: time infinity, dose 1 mg/kg, route intravenous; settings: in vivo
Summary of the method: (§1)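 Single IV bolus, plasma sampled serially to 24 h post-dose, drug measured by LC-MS/MS, parameters by non-compartmental analysis. Rats and monkeys n = 3 per dose, dogs n = 3 at 1 mg/kg and n = 2 at 20 mg/kg. Nude mice n = 27 per dose level, n = 3 per time point. Mice received the HCl salt in 10% hydroxypropyl-β-cyclodextrin; rats, dogs and monkeys received the TFA salt in PBS.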

Rattus norvegicus [2] = assay: Volume of distribution at steady state in Sprague-Dawley rat at 20 mg/kg, iv; type: ADME, organism-based; parameters: dose 20 mg/kg, route intravenous; settings: in vivo
Summary of the method: (§2)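 Single IV bolus at 1 or 20 mg/kg of TFA salt in phosphate-buffered saline to male Sprague-Dawley rats (n = 3 per dose), Beagle dogs (n = 3 at 1 mg/kg, male; n = 2 at 20 mg/kg, male/female) and male cynomolgus monkeys (n = 3 per dose). Serial plasma to 24 h; LC-MS/MS; non-compartmental analysis.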

Canis familiaris [3] = assay: Volume of distribution at steady state in Beagle dog at 20 mg/kg, iv; type: ADME, organism-based, Canis lupus familiaris; parameters: dose 20 mg/kg, route intravenous; settings: in vivo; summary of the method: as §2
Cynomolgus monkey [4] = assay: Volume of distribution at steady state in cynomolgus monkey at 20 mg/kg, iv; type: ADME, organism-based, Macaca fascicularis; parameters: dose 20 mg/kg, route intravenous; settings: in vivo; summary of the method: as §2
Rattus norvegicus [5] = assay: Terminal half life in Sprague-Dawley rat at 20 mg/kg, iv; type: ADME, organism-based; parameters: dose 20 mg/kg, route intravenous; settings: in vivo; summary of the method: as §1
Canis familiaris [6] = assay: Terminal half life in Beagle dog at 20 mg/kg, iv; type: ADME, organism-based, Canis lupus familiaris; parameters: dose 20 mg/kg, route intravenous; settings: in vivo; summary of the method: as §1
Cynomolgus monkey [7] = assay: Terminal half life in cynomolgus monkey at 20 mg/kg, iv; type: ADME, organism-based, Macaca fascicularis; parameters: dose 20 mg/kg, route intravenous; settings: in vivo; summary of the method: as §1
Rattus norvegicus [8] = assay: Cmax in Sprague-Dawley rat at 20 mg/kg, iv; type: ADME, organism-based; parameters: dose 20 mg/kg, route intravenous; settings: in vivo; summary of the method: as §1
[9] = Cmax in Beagle dog at 20 mg/kg, iv; type: ADME, organism-based, Canis lupus familiaris; parameters: dose 20 mg/kg, route intravenous; settings: in vivo; summary of the method: as §1
Cynomolgus monkey [10] = assay: Cmax in cynomolgus monkey at 20 mg/kg, iv; type: ADME, organism-based, Macaca fascicularis; parameters: dose 20 mg/kg, route intravenous; settings: in vivo; summary of the method: as §1
Rattus norvegicus [11] = assay: AUC (0 to infinity) in Sprague-Dawley rat at 20 mg/kg, iv; type: ADME, organism-based, Plasma; parameters: time infinity, dose 20 mg/kg, route intravenous; settings: in vivo; summary of the method: as §1
Canis familiaris [12] = assay: AUC (0 to infinity) in Beagle dog at 20 mg/kg, iv; type: ADME, organism-based, Canis lupus familiaris, Plasma; parameters: time infinity, dose 20 mg/kg, route intravenous; settings: in vivo; summary of the method: as §1
Cynomolgus monkey [13] = assay: AUC (0 to infinity) in cynomolgus monkey at 20 mg/kg, iv; type: ADME, organism-based, Macaca fascicularis, Plasma; parameters: time infinity, dose 20 mg/kg, route intravenous; settings: in vivo; summary of the method: as §1
Mus musculus [14] = assay: Cmax in mouse at 100 mg/kg, po; type: ADME, organism-based; parameters: dose 100 mg/kg, route oral; settings: in vivo
Summary of the method: (§3)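 Female mice given the mono-TFA salt orally at 100 mg/kg as a solution in PBS.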

Mus musculus [15] = assay: AUC in mouse at 100 mg/kg, po; type: ADME, organism-based, Plasma; parameters: dose 100 mg/kg, route oral; settings: in vivo; summary of the method: as §3
Mus musculus [16] = assay: Toxicity in po dosed mouse xenografted with human MDA-MB-231 cells assessed as effect on body weight measured on days 28; type: organism-based; settings: in vivo
Summary of the method: (§4)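 MDA-MB-231 cells (1.5 × 10^7, 1:1 Matrigel in PBS) implanted subcutaneously in right flank of female nude mice aged 6–8 weeks; ten per group, mean starting tumor 168 mm3. Oral gavage in PBS vehicle, 4.0 mL/kg, schedules including 10, 50 or 100 mg/kg weekly, 10 mg/kg daily or every third day. Body weights measured twice weekly.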

Mus musculus [17] = assay: Toxicity in mouse xenografted with human MDA-MB-231 cells assessed as effect on body weight at 100 mg/kg, po after 28 days; type: organism-based; parameters: dose 100 mg/kg, route oral; settings: in vivo, 672 h; summary of the method: as §4
Rattus norvegicus [18] = assay: Volume of distribution at steady state in Sprague-Dawley rat at 1 mg/kg, iv; type: ADME, organism-based; parameters: dose 1 mg/kg, route intravenous; settings: in vivo; summary of the method: as §2
[19] = Volume of distribution at steady state in Beagle dog at 1 mg/kg, iv; type: ADME, organism-based, Canis lupus familiaris; parameters: dose 1 mg/kg, route intravenous; settings: in vivo, read-out: Vdss; summary of the method: as §2
Cynomolgus monkey [20] = assay: Volume of distribution at steady state in cynomolgus monkey at 1 mg/kg, iv; type: ADME, organism-based, Macaca fascicularis; parameters: dose 1 mg/kg, route intravenous; settings: in vivo; summary of the method: as §2
Rattus norvegicus [21] = assay: Terminal half life in Sprague-Dawley rat at 1 mg/kg, iv; type: ADME, organism-based; parameters: dose 1 mg/kg, route intravenous; settings: in vivo; summary of the method: as §1
Canis familiaris [22] = assay: Terminal half life in Beagle dog at 1 mg/kg, iv; type: ADME, organism-based, Canis lupus familiaris; parameters: dose 1 mg/kg, route intravenous; settings: in vivo; summary of the method: as §1
Cynomolgus monkey [23] = assay: Terminal half life in cynomolgus monkey at 1 mg/kg, iv; type: ADME, organism-based, Macaca fascicularis; parameters: dose 1 mg/kg, route intravenous; settings: in vivo; summary of the method: as §1
Rattus norvegicus [24] = assay: Cmax in Sprague-Dawley rat at 1 mg/kg, iv; type: ADME, organism-based; parameters: dose 1 mg/kg, route intravenous; settings: in vivo; summary of the method: as §1
Canis familiaris [25] = assay: Cmax in Beagle dog at 1 mg/kg, iv; type: ADME, organism-based, Canis lupus familiaris; parameters: dose 1 mg/kg, route intravenous; settings: in vivo; summary of the method: as §1
Cynomolgus monkey [26] = assay: Cmax in cynomolgus monkey at 1 mg/kg, iv; type: ADME, organism-based, Macaca fascicularis; parameters: dose 1 mg/kg, route intravenous; settings: in vivo; summary of the method: as §1
Rattus norvegicus [27] = assay: AUC (0 to infinity) in Sprague-Dawley rat at 1 mg/kg, iv; type: ADME, organism-based, Plasma; parameters: time infinity, dose 1 mg/kg, route intravenous; settings: in vivo; summary of the method: as §1
Canis familiaris [28] = assay: AUC (0 to infinity) in Beagle dog at 1 mg/kg, iv; type: ADME, organism-based, Canis lupus familiaris, Plasma; parameters: time infinity, dose 1 mg/kg, route intravenous; settings: in vivo; summary of the method: as §1
MDA-MB-231 = assay: Antitumor activity against human MDA-MB-231 cells xenografted in mouse assessed as reduction in tumor volume at 100 mg/kg, po administered once in week measured on day 21 relative to control; parameters: scale not given: the % may be the effect or the level left

AUC (Cynomolgus monkey [1]): 0.71 µM·h
Vdss (Rattus norvegicus [2]): 1.7 L/kg
Vdss (Canis familiaris [3]): 1.5 L/kg
Vdss (Cynomolgus monkey [4]): 2.2 L/kg
beta t1/2 (Rattus norvegicus [5]): 50.4 min
beta t1/2 (Canis familiaris [6]): 120 min
beta t1/2 (Cynomolgus monkey [7]): 46.2 min
Cmax (Rattus norvegicus [8]): 31 µM
Cmax [9]: 30 µM
Cmax (Cynomolgus monkey [10]): 24 µM
AUC (Rattus norvegicus [11]): 25 µM·h
AUC (Canis familiaris [12]): 36 µM·h
AUC (Cynomolgus monkey [13]): 19 µM·h
Cmax (Mus musculus [14]): 53.7 µM
AUC (Mus musculus [15]): 203.5 µM·h
Vdss (Rattus norvegicus [18]): 2 L/kg
Vd [19]: 1 L/kg
Vdss (Cynomolgus monkey [20]): 1.6 L/kg
beta t1/2 (Rattus norvegicus [21]): 25.8 min
beta t1/2 (Canis familiaris [22]): 54 min
beta t1/2 (Cynomolgus monkey [23]): 26.4 min
Cmax (Rattus norvegicus [24]): 1.1 µM
Cmax (Canis familiaris [25]): 3.8 µM
Cmax (Cynomolgus monkey [26]): 1.46 µM
AUC (Rattus norvegicus [27]): 0.51 µM·h
AUC (Canis familiaris [28]): 2.1 µM·h
SMILES: CN[C@@H](C)C(=O)N[C@H](C(=O)N1CCC[C@H]1C(=O)Nc1snnc1-c1ccccc1)C1CCCCC1.O=C(O)C(F)(F)F
Activity (Mus musculus [16]): >= 5%
Activity (Mus musculus [17]): Toxic
Activity (MDA-MB-231): 85%
